Measurements reported in ChEMBL document CHEMBL1157562, “Piperazinyl glutamate pyridines as potent orally bioavailable P2Y12 antagonists for inhibition of platelet aggregation” (J Med Chem, 2010).

Assays:
Platelet = test: Relative potency, ratio of IC50 for drug to IC50 for AZD-6140 for platelet aggregation in human platelet rich plasma; type: functional
[1] = Antiplatelet aggregation activity against adenosine diphosphate-induced human platelet rich plasma assessed as inhibition of platelet aggregation by turbidimetric method; type: functional; conditions: Homo sapiens, Platelet, Plasma
How it was run: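 Human PRP, prepared by two-step centrifugation and adjusted to 330 000 platelets/μL with PPP. Compound was preincubated 5 min at 37 °C in 0.5% DMSO, then 20 μM ADP was added. OD626 was read kinetically for 15 min at 37 °C with mixing between reads.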

P2Y purinoceptor 12 = P2Y purinoceptor 12 (Homo sapiens, UniProt Q9H244); test: Displacement of [33P]ADP from human recombinant P2Y12 receptor expressed in CHO cells; type: cell-based
P2Y purinoceptor 12, sequence (Q9H244 whole entry): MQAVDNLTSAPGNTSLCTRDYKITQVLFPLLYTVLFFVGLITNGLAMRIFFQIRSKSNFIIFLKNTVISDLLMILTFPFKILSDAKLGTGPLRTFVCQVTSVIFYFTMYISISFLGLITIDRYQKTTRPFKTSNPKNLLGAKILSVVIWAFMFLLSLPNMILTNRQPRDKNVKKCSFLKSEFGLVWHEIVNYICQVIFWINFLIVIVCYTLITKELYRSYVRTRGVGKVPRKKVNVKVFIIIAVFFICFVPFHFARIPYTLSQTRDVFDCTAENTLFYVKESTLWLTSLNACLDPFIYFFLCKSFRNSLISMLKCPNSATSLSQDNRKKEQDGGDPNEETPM
How it was run: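 Washed membranes from CHO cells expressing synthetic human P2Y12, incubated 1 h at room temperature with 0.2 nM 33P-MeSADP in 50 mM Tris/100 mM NaCl/1 mM EDTA. Compound was tested as a 7-point 3-fold series in triplicate. Nonspecific binding was defined with 300 nM 2-MeSADP, followed by filtration.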

Row | Structure (SMILES) | Ratio IC50 (Platelet) | IC50 [1] [nM] | Ki (P2Y purinoceptor 12) [nM]
1 | CCCCCOC(=O)N1CCN(C(=O)[C@H](CCC(=O)O)NC(=O)c2cc(C(=O)NCCC)cc(-c3ccccc3)n2)CC1 | 20 | 12000 | 11
2 | CCCCOC(=O)N1CCN(C(=O)[C@H](CCC(=O)O)NC(=O)c2cc(OC(=O)N3CCOCC3)cc(-c3ccccc3)n2)CC1 | 0.75 | 760 | 1.7
3 | CCCCOC(=O)N1CCN(C(=O)[C@H](CCC(=O)O)NC(=O)c2cc(N3CCC(N(C)C)CC3)cc(-c3ccccc3)n2)CC1 | 1.4 | 1900 | 5
4 | CCCCCOC(=O)N1CCN(C(=O)[C@H](CCC(=O)O)NC(=O)c2cc(OC(=O)N(C)C3CCOC3)cc(-c3ccccc3)n2)CC1 (some centres not stated) | 0.59 | 470 | 2.3
5 | CCCCCOC(=O)N1CCN(C(=O)[C@H](CCC(=O)O)NC(=O)c2cc(OCCC)cc(-c3ccccc3)n2)CC1 | 28 | 22000 | 18
6 | CCCCCOC(=O)N1CCN(C(=O)[C@H](CCC(=O)O)NC(=O)c2cc(C(=O)N(C)CC)cc(-c3ccccc3)n2)CC1 | 1.3 | 580 | 2.6
7 | CCCCCOC(=O)N1CCN(C(=O)[C@H](CCC(=O)O)NC(=O)c2cc(OC3CCN(S(=O)(=O)CC)CC3)cc(-c3ccccc3)n2)CC1 | 5 | 5300 | 5.1
8 | CCCCOC(=O)N1CCN(C(=O)[C@H](CCC(=O)O)NC(=O)c2cc(OC(=O)N(C)C)cc(-c3ccccc3)n2)CC1 | 1.1 | 1100 | 2
9 | CCOC(=O)N1CCN(C(=O)[C@H](CCC(=O)O)NC(=O)c2cc(OCCO)cc(-c3ccccc3)n2)CC1 | 12 | 7600 | –
10 | CCCCCOC(=O)N1CCN(C(=O)[C@H](CCC(=O)O)NC(=O)c2cc(C(=O)NCCOC)cc(-c3ccccc3)n2)CC1 | 18 | 8000 | 7.9
11 | CCCCOC(=O)N1CCN(C(=O)[C@H](CCC(=O)O)NC(=O)c2cc(OC3CCN(CCOC)CC3)cc(-c3ccccc3)n2)CC1 | 1.1 | 1200 | 9.4
12 | CCCCCOC(=O)N1CCN(C(=O)[C@H](CCC(=O)O)NC(=O)c2cc(N3CCC(N4CCOCC4)CC3)cc(-c3ccccc3)n2)CC1 | 0.95 | 2000 | 10
13 | CCCCCCOC(=O)N1CCN(C(=O)[C@H](CCC(=O)O)NC(=O)c2cc(OCCCC)cc(-c3ccccc3)n2)CC1 | 65 | 97000 | 89
14 | CCCCOC(=O)N1CCN(C(=O)[C@H](CCC(=O)O)NC(=O)c2cc(N3CCC(CN4CCCC4)CC3)cc(-c3ccccc3)n2)CC1 | 1 | – | –
15 | CCCCCOC(=O)N1CCN(C(=O)[C@H](CCC(=O)O)NC(=O)c2cc(N3CCC(O)CC3)cc(-c3ccccc3)n2)CC1 | 3.2 | 2500 | –
16 | CCOC(=O)N1CCN(C(=O)[C@H](CCC(=O)O)NC(=O)c2cc(O)cc(-c3ccccc3)n2)CC1 | 41 | 24000 | 62
17 | CCCCOC(=O)N1CCN(C(=O)[C@H](CCC(=O)O)NC(=O)c2cc(N3CCOCC3)cc(-c3ccccc3)n2)CC1 | 11 | 7200 | 3.3
18 | CCCCOC(=O)N1CCN(C(=O)[C@H](CCC(=O)O)NC(=O)c2cc(N3CCC(N4CCCC4)CC3)cc(-c3ccccc3)n2)CC1 | 1.7 | 560 | 64
19 | CCCCOC(=O)N1CCN(C(=O)[C@H](CCC(=O)O)NC(=O)c2cc(OCC3CCN(C(=O)C(F)(F)F)CC3)cc(-c3ccccc3)n2)CC1 | 2.8 | 3000 | 10

Row | Structure (SMILES) | Ratio IC50 (Platelet) | IC50 [1] [nM] | Ki (P2Y purinoceptor 12) [nM]
20 | CCCCCOC(=O)N1CCN(C(=O)[C@H](CCC(=O)O)NC(=O)c2cc(NC(=O)N3CCN(C)CC3)cc(-c3ccccc3)n2)CC1 | 7.2 | 11000 | 3.2
21 | CCCCCOC(=O)N1CCN(C(=O)[C@H](CCC(=O)O)NC(=O)c2cc(CCCOC)cc(-c3ccccc3)n2)CC1 | 6.6 | 5000 | 8.4
22 | CCCCOC(=O)N1CCN(C(=O)[C@H](CCC(=O)O)NC(=O)c2cc(N3CCC(CN(C)C)CC3)cc(-c3ccccc3)n2)CC1 | 1.3 | – | –
23 | CCCCCOC(=O)N1CCN(C(=O)[C@H](CCC(=O)O)NC(=O)c2cc(NC(=O)NCC(=O)N(C)C)cc(-c3ccccc3)n2)CC1 | 3.9 | 3400 | 4.7
24 | CCCCCOC(=O)N1CCN(C(=O)[C@H](CCC(=O)O)NC(=O)c2cc(OC3CCNCC3)cc(-c3ccccc3)n2)CC1 | 0.64 | 500 | 3.5
25 | CCCCOC(=O)N1CCN(C(=O)[C@H](CCC(=O)O)NC(=O)c2cc(OCCC3CCCCN3)cc(-c3ccccc3)n2)CC1 (some centres not stated) | 0.88 | 810 | 3.7
26 | CCOC(=O)N1CCN(C(=O)[C@H](CCC(=O)O)NC(=O)c2cc(N3CCC(O)CC3)cc(-c3ccccc3)n2)CC1 | 10 | 9900 | –
27 | CCCCOC(=O)N1CCN(C(=O)[C@H](CCC(=O)O)NC(=O)c2cc(N3CCC(CNC)CC3)cc(-c3ccccc3)n2)CC1 | 1 | – | –
28 | CCOC(=O)N1CCN(C(=O)[C@H](CCC(=O)O)NC(=O)c2cc(N3CCC(COC)CC3)cc(-c3ccccc3)n2)CC1 | 9.7 | 10000 | –
29 | CCCCCOC(=O)N1CCN(C(=O)[C@H](CCC(=O)O)NC(=O)c2cc(N3CCC(CN)CC3)cc(-c3ccccc3)n2)CC1 | 0.62 | – | –
30 | CCCCCOC(=O)N1CCN(C(=O)[C@H](CCC(=O)O)NC(=O)c2cc(OCCCC)cc(-c3ccccc3)n2)CC1 | 28 | 28000 | –
31 | CCOC(=O)N1CCN(C(=O)[C@H](CCC(=O)O)NC(=O)c2cc(OCCN)cc(-c3ccccc3)n2)CC1 | 11 | 7500 | –
32 | CCCCCOC(=O)N1CCN(C(=O)[C@H](CCC(=O)O)NC(=O)c2cc(N3CCC(CN4CCCC4)CC3)cc(-c3ccccc3)n2)CC1 | 0.93 | – | –
33 | CCCCOC(=O)N1CCN(C(=O)[C@H](CCC(=O)O)NC(=O)c2cc(OC3CCNCC3)cc(-c3ccccc3)n2)CC1 | 0.99 | 1100 | –
34 | CCCCCOC(=O)N1CCN(C(=O)[C@H](CCC(=O)O)NC(=O)c2cc(N3CCC(CNC)CC3)cc(-c3ccccc3)n2)CC1 | 0.99 | – | –
35 | CCCCCCOC(=O)N1CCN(C(=O)[C@H](CCC(=O)O)NC(=O)c2cc(N3CCC(COC)CC3)cc(-c3ccccc3)n2)CC1 | 8.9 | 7600 | –
36 | CCOC(=O)N1CCN(C(=O)[C@H](CCC(=O)O)NC(=O)c2cc(NCCOC)cc(-c3ccccc3)n2)CC1 | 13 | 14000 | –
37 | CCOC(=O)N1CCN(C(=O)[C@H](CCC(=O)O)NC(=O)c2cc(OC3CCNCC3)cc(-c3ccccc3)n2)CC1 | 2.5 | 1900 | –
38 | CCCCCCOC(=O)N1CCN(C(=O)[C@H](CCC(=O)O)NC(=O)c2cc(N3CCC(CN)CC3)cc(-c3ccccc3)n2)CC1 | 1.7 | 1600 | –

Row | Structure (SMILES) | Ratio IC50 (Platelet) | IC50 [1] [nM] | Ki (P2Y purinoceptor 12) [nM]
39 | CCOC(=O)N1CCN(C(=O)[C@H](CCC(=O)O)NC(=O)c2cc(OC)cc(-c3ccccc3)n2)CC1 | 55 | 39000 | –
40 | CCOC(=O)N1CCN(C(=O)[C@H](CCC(=O)O)NC(=O)c2cc(OCCCO)cc(-c3ccccc3)n2)CC1 | 12 | 9000 | –
41 | CCCCNC(=S)N1CCN(C(=O)[C@H](CCC(=O)O)NC(=O)c2cccc(-c3ccccc3)n2)CC1 | – | 56000 | 8
42 | CCOC(=O)N1CCN(C(=O)[C@H](CCC(=O)O)NC(=O)c2cc(N(C)C)cc(-c3ccccc3)n2)CC1 | – | > 100000 | 45
43 | CCOC(=O)N1CCN(C(=O)CNC(=O)c2cc(-c3ccccc3)cc(-c3ccccc3)n2)CC1 | – | > 50000 | 733
44 | CCCCNC(=O)N1CCN(C(=O)[C@H](CCC(=O)O)NC(=O)c2cccc(-c3ccccc3)n2)CC1 | – | > 100000 | 613
45 | CCCNC(=S)N1CCN(C(=O)[C@H](CCC(=O)O)NC(=O)c2cccc(-c3ccccc3)n2)CC1 | – | 81000 | 42
46 | CC(C)OC(=O)N1CCN(C(=O)[C@H](CCC(=O)O)NC(=O)c2cccc(-c3ccccc3)n2)CC1 | – | > 100000 | 280
47 | O=C(O)CC[C@H](NC(=O)c1cccc(-c2ccccc2)n1)C(=O)N1CCN(C(=O)OCCC2CC2)CC1 | – | > 100000 | 15
48 | CCCCCNC(=S)N1CCN(C(=O)[C@H](CCC(=O)O)NC(=O)c2cccc(-c3ccccc3)n2)CC1 | – | 42000 | 6
49 | CCOC(=O)N1CCN(C(=O)[C@H](CCC(=O)O)NC(=O)c2cc(OCC3CCNCC3)cc(-c3ccccc3)n2)CC1 | 2.7 | 4000 | –
50 | CCOC(=O)N1CCN(C(=O)[C@H](CCC(=O)O)NC(=O)c2cc(NC)cc(-c3ccccc3)n2)CC1 | 36 | 45000 | –
51 | CCOC(=O)N1CCN(C(=O)[C@H](CCC(=O)O)NC(=O)c2cc(N3CCC(N4CCCC4)CC3)cc(-c3ccccc3)n2)CC1 | 6 | 2000 | –
52 | CCOC(=O)N1CCN(C(=O)[C@H](CCC(=O)O)NC(=O)c2cc(-c3ccccc3)nc(-c3ccccc3)n2)CC1 | – | > 100000 | 356
53 | COCC(=O)N1CCN(C(=O)[C@H](CCC(=O)O)NC(=O)c2cccc(-c3ccccc3)n2)CC1 | – | > 100000 | > 3590
54 | C#CCCOC(=O)N1CCN(C(=O)[C@H](CCC(=O)O)NC(=O)c2cccc(-c3ccccc3)n2)CC1 | – | > 100000 | 79
55 | CCOC(=O)N1CCN(C(=O)[C@H](CCC(=O)O)NC(=O)c2cc(N3CCC(CN)CC3)cc(-c3ccccc3)n2)CC1 | 3.4 | 3300 | –
56 | CCCC(=O)N1CCN(C(=O)[C@H](CCC(=O)O)NC(=O)c2cccc(-c3ccccc3)n2)CC1 | – | > 100000 | 3100
